In ChEMBL document CHEMBL1126834, “Chemistry, binding affinities, and behavioral properties of a new class of "antineophobic" mitochondrial DBI receptor complex (mDRC) ligands” (J Med Chem, 1993):

Experiments:
[1] = Inhibitory activity by measuring its ability to displace [3H]spiperone from dopamine or serotonin 5-HT-1 receptors in rat brain; type: tissue-based
Adrenergic receptor beta = Adrenergic receptor beta (Rattus norvegicus, UniProt P18090+P10608+P26255); assay: Inhibitory activity by measuring its ability to displace [125I]pindolol from beta-adrenergic receptor in rat brain; type: tissue-based
[2] = target: GABA-A receptor; anion channel; assay: Inhibitory activity at GABA A receptor, measured by the ability to displace [3H]GABA from GABA A receptor in rat brain; type: tissue-based
Opioid receptor = Opioid receptor (Rattus norvegicus, UniProt P33533+P34975+P33535); assay: Inhibition of [3H]naxolone binding to opiate receptors in rat brain; type: tissue-based
Cannabinoid receptor 1 = Cannabinoid receptor 1 (Rattus norvegicus, UniProt P20272); assay: Inhibitory activity, measured by displacement [3H]CP-55940 from cannabinoid receptor (CB1) in rat brain; type: tissue-based
[3] = target: Sigma receptor (Rattus norvegicus); assay: Tested for inhibitory activity by measuring its ability to displace [3H]3-PPP from sigma receptor in rat brain
[4] = target: GABA-A receptor; anion channel; assay: Inhibitory activity at GABA A receptor, measured by the ability to displace [35S]TBPS from GABA A receptor in rat brain; type: tissue-based
[5] = target: GABA-A receptor; anion channel; assay: Inhibitory activity at GABA A receptor, measured by the ability to displace [3H]flumazenil from GABA A receptor in rat brain; type: tissue-based
[6] = target: GABA-A receptor; anion channel; assay: Inhibitory activity at GABA A receptor, measured by the ability to displace [3H]zolpidem from GABA A receptor in rat brain; type: tissue-based
[7] = target: Serotonin 2 (5-HT2) receptor (Rattus norvegicus); assay: Inhibitory activity by measuring its ability to displace [3H]ketanserin from serotonin receptor in rat brain
[8] = target: T1, Gastrin/cholecystokinin type B receptor (Rattus norvegicus, UniProt P30553); assay: Inhibitory activity by measuring its ability to displace [3H]L-365260 from cholecystokinin receptor in rat brain; type: tissue-based
T1 sequence (P30553 whole entry): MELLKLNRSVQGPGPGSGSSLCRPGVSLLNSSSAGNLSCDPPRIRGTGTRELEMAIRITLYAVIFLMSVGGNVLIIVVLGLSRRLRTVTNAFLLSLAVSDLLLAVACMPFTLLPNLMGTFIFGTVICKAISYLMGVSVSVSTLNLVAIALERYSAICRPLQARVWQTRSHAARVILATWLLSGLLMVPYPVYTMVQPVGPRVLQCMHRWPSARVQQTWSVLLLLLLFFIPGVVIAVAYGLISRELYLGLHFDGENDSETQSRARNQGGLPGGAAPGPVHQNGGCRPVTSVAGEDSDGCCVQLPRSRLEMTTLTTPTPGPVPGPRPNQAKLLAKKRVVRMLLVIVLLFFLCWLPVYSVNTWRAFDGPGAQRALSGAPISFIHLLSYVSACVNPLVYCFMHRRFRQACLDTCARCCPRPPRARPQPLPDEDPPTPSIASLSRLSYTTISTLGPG

[9] = target: Adrenergic receptor alpha; assay: Inhibitory activity by measuring its ability to displace [3H]WB-4101 from alpha-adrenergic receptor in rat brain; type: tissue-based
[10] = Tested for inhibitory activity by measuring its ability to displace [3H]AMPA from glutamate (non-NMDA) receptor in rat brain; type: tissue-based
[11] = Inhibitory activity at GABA B receptor, measured by the ability to displace [3H]baclofen from GABA B receptor in rat brain; type: tissue-based
Glutamate NMDA receptor = assay: Inhibitory activity by measuring its ability to displace [3H]-MK-801 from glutamate(NMDA) receptor in rat brain; type: tissue-based
[12] = Inhibitory activity by measuring its ability to displace [3H]glycine from glycine receptor in rat brain; type: tissue-based
[13] = target: Adrenergic receptor alpha; assay: Inhibitory activity by measuring its ability to displace [3H]clonidine from alpha-adrenergic receptor in rat brain; type: tissue-based
[14] = target: Adrenergic receptor alpha; assay: Displacement of [3H]clonidine from alpha-adrenergic receptor in rat brain; type: tissue-based
Translocator protein = Translocator protein (Rattus norvegicus, UniProt P16257); assay: Binding affinity against mitochondrial DBI complex (peripheral benzodiazepine receptor) using primary cultures of glial cells
In short: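 Glia from cerebella of 8-day-old Sprague–Dawley rat pups, trypsin-dissociated and grown 14 days (~95% astroglia). Cells lysed in 50 mM Hepes pH 7.4, 4 μg protein per tube. Incubated with [3H]4'-chlorodiazepam and competitor for 90 min at 4 °C, then filtered. Nonspecific binding defined with 10 μM 4'-chlorodiazepam. Triplicate competition curves; IC50 by nonlinear regression, converted to Ki (Bylund–Yamamura).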

Cannabinoid receptor 1, sequence (P20272 whole entry): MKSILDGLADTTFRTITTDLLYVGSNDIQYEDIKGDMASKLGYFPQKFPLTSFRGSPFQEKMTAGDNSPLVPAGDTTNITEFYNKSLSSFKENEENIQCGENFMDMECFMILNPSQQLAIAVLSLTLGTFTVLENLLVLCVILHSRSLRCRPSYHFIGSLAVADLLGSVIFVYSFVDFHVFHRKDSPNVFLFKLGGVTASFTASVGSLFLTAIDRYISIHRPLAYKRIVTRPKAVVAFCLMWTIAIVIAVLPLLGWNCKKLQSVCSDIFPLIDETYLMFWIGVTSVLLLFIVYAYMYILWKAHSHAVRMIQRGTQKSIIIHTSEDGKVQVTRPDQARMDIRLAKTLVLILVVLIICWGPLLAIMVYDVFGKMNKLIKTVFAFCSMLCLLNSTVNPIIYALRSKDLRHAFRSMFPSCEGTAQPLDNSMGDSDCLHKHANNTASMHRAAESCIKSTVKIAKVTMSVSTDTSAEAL
Translocator protein, sequence (P16257 whole entry, looked up): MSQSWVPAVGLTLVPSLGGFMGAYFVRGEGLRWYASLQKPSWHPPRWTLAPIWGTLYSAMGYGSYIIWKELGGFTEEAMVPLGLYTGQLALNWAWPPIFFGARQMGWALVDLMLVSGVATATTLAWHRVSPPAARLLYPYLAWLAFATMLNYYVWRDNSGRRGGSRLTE

Row | SMILES | IC50 [1] [nM] | IC50 (Adrenergic receptor beta) [nM] | IC50 [2] [nM] | IC50 (Opioid receptor) [nM] | IC50 (Cannabinoid receptor 1) [nM] | IC50 [3] [nM] | IC50 [4] [nM] | IC50 [5] [nM] | IC50 [6] [nM] | IC50 [7] [nM] | IC50 [8] [nM] | IC50 [9] [nM] | IC50 [10] [nM] | IC50 [11] [nM] | IC50 (Glutamate NMDA receptor) [nM] | IC50 [12] [nM] | IC50 [13] [nM] | IC50 [14] [nM] | Ki (Translocator protein) [nM]
1 | c1ccc(-c2[nH]c3ccccc3c2CC2=NCCN2)cc1 | > 1000 | > 1000 | > 1000 | > 1000 | > 1000 | > 1000 | > 1000 | > 1000 | > 1000 | > 1000 | > 1000 | > 1000 | > 1000 | > 1000 | > 1000 | > 1000 | > 1000 |  | 
2 | CCCCCCCCCCCCCCCCCCNC(=O)Cc1c(-c2ccccc2)[nH]c2ccccc12 | > 1000 | > 1000 | > 1000 | > 1000 | > 1000 | > 1000 | > 1000 | > 1000 | > 1000 | > 1000 | > 1000 | > 1000 | > 1000 | > 1000 | > 1000 | > 1000 |  | > 1000 | 
3 | CCCCCN(CCCCC)C(=O)Cc1c(-c2ccc(F)cc2)[nH]c2ccccc12 | > 1000 | > 1000 | > 1000 | > 1000 | > 1000 | > 1000 | > 1000 | > 1000 | > 1000 | > 1000 | > 1000 | > 1000 | > 1000 | > 1000 | > 1000 | > 1000 | > 1000 |  | 15
4 | CCCN(CCC)C(=O)Cc1c(-c2ccc(I)cc2)[nH]c2ccccc12 | > 1000 | > 1000 | > 1000 | > 1000 | > 1000 | > 1000 | > 1000 | > 1000 | > 1000 | > 1000 | > 1000 | > 1000 | > 1000 | > 1000 | > 1000 | > 1000 | > 1000 |  | 216
5 | CCCN(CCC)C(=O)CCc1c(-c2ccc(Cl)cc2)[nH]c2ccc(Cl)cc12 | > 1000 | > 1000 | > 1000 | > 1000 | > 1000 | > 1000 | > 1000 | > 1000 | > 1000 | > 1000 | > 1000 | > 1000 | > 1000 | > 1000 | > 1000 | > 1000 | > 1000 |  | 71
6 | CCCN(CCC)C(=O)Cc1c(-c2ccc(Cl)cc2)[nH]c2ccc(Cl)cc12 | > 1000 | > 1000 | > 1000 | > 1000 | > 1000 | > 1000 | > 1000 | > 1000 | > 1000 | > 1000 | > 1000 | > 1000 | > 1000 | > 1000 | > 1000 | > 1000 | > 1000 |  | 3.9
7 | CCCN(CCC)C(=O)Cc1c(-c2ccccc2)[nH]c2cc(F)ccc12 | > 1000 | > 1000 | > 1000 | > 1000 | > 1000 | > 1000 | > 1000 | > 1000 | > 1000 | > 1000 | > 1000 | > 1000 | > 1000 | > 1000 | > 1000 | > 1000 | > 1000 |  | 202
